Key:
A549 [1] = assay: Cytotoxicity against human A549 cells after 72 hrs by MTT assay; format: functional, cell-based; conditions: A549, 72 h
Procedure, shortened: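 MTT assay. Cells seeded at 7 × 10³ per well; after 24 h, exponentially growing cells were exposed to compound (final 0.005–100 µM) for 72 h. MTT was added for 4 h, then 10% SDS in 0.01 N HCl for 18 h at 37 °C. Absorbance read at 550 nm; survival given as % of untreated cells.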

A549 [2] = assay: Cell cycle arrest in human A549 cells assessed as accumulation at G2/M phase at 0.1 uM after 24 hrs; format: functional
Procedure, shortened: (§1)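 A549 cells grown 24 h in drug-free medium or with compound at 0.1 or 1 µM. Cells were trypsinized, washed twice in PBS, fixed in cold 70% ethanol (30 min, -20 °C), then washed in citrate phosphate buffer and PBS. RNase (100 µg/mL) for 30 min at 37 °C, then propidium iodide (100 µg/mL) for 30 min at room temperature. Flow cytometry at 488/525 nm, ≥15 000 events, 3-4 repeats.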

A549 [3] = assay: Cell cycle arrest in human A549 cells assessed as accumulation at G2/M phase at 1 uM after 24 hrs; format: functional; procedure, shortened: as §1
OVCAR-3 = assay: Cytotoxicity against human Ovcar3 cells after 72 hrs by MTT assay; format: functional, cell-based; conditions: OVCAR-3, 72 h
Procedure, shortened: (§2)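 MTT assay. Cells seeded at 7 × 10³ per well; after 24 h, exponentially growing cells were exposed to compound (final 0.005–100 µM) for 72 h. MTT was added for 4 h, then 10% SDS in 0.01 N HCl for 18 h at 37 °C. Absorbance read at 550 nm; survival given as % of untreated cells. IC50 from 6-8 replicate wells, ≥2 independent experiments.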

A549 [4] = assay: Cell cycle arrest in human A549 cells assessed as accumulation at G1 phase at 1 uM after 24 hrs; format: functional; procedure, shortened: as §1
[5] = Cytotoxicity againat taxol-resistant human A549T12 cells after 72 hrs by MTT assay; format: functional, cell-based; conditions: A549, 72 h
A549 [6] = assay: Cell cycle arrest in human A549 cells assessed as accumulation at sub Go phase at 1 uM after 24 hrs; format: functional
A549 [7] = assay: Cell cycle arrest in human A549 cells assessed as accumulation at G1 phase at 0.1 uM after 24 hrs; format: functional; procedure, shortened: as §1
A549 [8] = assay: Resistance index, ratio of IC50 for A549 cells to IC50 for A549T12 cells; format: functional, Homo sapiens
HepG2 = assay: Cytotoxicity against human HepG2 cells after 72 hrs by MTT assay; format: functional, cell-based; conditions: HepG2, 72 h; procedure, shortened: as §2
[9] = Cytotoxicity againat taxol-resistant human A549T24 cells after 72 hrs by MTT assay; format: functional, cell-based; conditions: A549, 72 h
ARO = assay: Cytotoxicity against human Aro cells after 72 hrs by MTT assay; format: functional, cell-based; procedure, shortened: as §2
A549 [10] = assay: Cell cycle arrest in human A549 cells assessed as accumulation at sub Go phase at 0.1 uM after 24 hrs; format: functional
HT-29 = assay: Cytotoxicity against human HT29 cells after 72 hrs by MTT assay; format: functional, cell-based; conditions: HT-29, 72 h; procedure, shortened: as §2
MCF7 = assay: Cytotoxicity against human MCF7 cells after 72 hrs by MTT assay; format: functional, cell-based; conditions: MCF7, 72 h; procedure, shortened: as §2
OE19 = assay: Cytotoxicity against human OE19 cells after 72 hrs by MTT assay; format: functional, cell-based; conditions: OE19, 72 h; procedure, shortened: as §2
A549 [11] = assay: Cell cycle arrest in human A549 cells assessed as accumulation at S phase at 1 uM after 24 hrs; format: functional; procedure, shortened: as §1
PT-45 = assay: Cytotoxicity against human PT45 cells after 72 hrs by MTT assay; format: functional, cell-based; conditions: PT-45, 72 h; procedure, shortened: as §2
[12] = Cytotoxicity against human H295R cells after 72 hrs by MTT assay; format: functional, cell-based; conditions: NCI-H295R; procedure, shortened: as §2
OE33 = assay: Cytotoxicity against human OE33 cells after 72 hrs by MTT assay; format: functional, cell-based; conditions: OE33, 72 h; procedure, shortened: as §2
A549 [13] = assay: Cell cycle arrest in human A549 cells assessed as accumulation at S phase at 0.1 uM after 24 hrs; format: functional; procedure, shortened: as §1
HeLa = assay: Cytotoxicity against human HeLa cells after 72 hrs by MTT assay; format: functional, cell-based; procedure, shortened: as §2

Compound	IC50 (A549 [1]) [µM]	Activity (A549 [2]) [%]	Activity (A549 [3]) [%]	IC50 (OVCAR-3) [µM]	Activity (A549 [4]) [%]	IC50 [5] [µM]	Activity (A549 [6]) [%]	Activity (A549 [7]) [%]	IC50 (HepG2) [µM]	IC50 [9] [µM]	IC50 (ARO) [µM]	Activity (A549 [10]) [%]	IC50 (HT-29) [µM]	IC50 (MCF7) [µM]	IC50 (OE19) [µM]	Activity (A549 [11]) [%]	IC50 (PT-45) [µM]	IC50 [12] [µM]	IC50 (OE33) [µM]	IC50 (HeLa) [µM]	further results
CCCn1ccc2c3c(=O)cc(-c4ccccc4)[nH]c3ccc21	0.05	76.2	76.9	0.02	13.5	0.04	0.3	13.6	0.04	0.04	0.05	1.3	0.2	0.07	0.05	9.6	0.05	0.02	0.1	0.03	Ratio IC50 (A549 [8]): 1.2; Activity (A549 [13]): 8.7%
Cn1ccc2c3c(=O)cc(-c4ccccc4)[nH]c3ccc21	0.3	18.2	74.9	0.7	15.6	0.3	0.3	66.9	1	0.2	0.3	6.4	0.3	0.4	0.1	9.2	0.1	0.09	0.8	0.1	Ratio IC50 (A549 [8]): 1; Activity (A549 [13]): 8.8%
O=c1cc(-c2ccccc2)[nH]c2ccc3[nH]ccc3c12															1				2		
CC(=O)O[C@H]1C(=O)[C@@]2(C)[C@H]([C@H](OC(=O)c3ccccc3)[C@]3(O)C[C@H](OC(=O)[C@H](O)[C@@H](NC(=O)c4ccccc4)c4ccccc4)C(C)=C1C3(C)C)[C@]1(OC(C)=O)CO[C@@H]1C[C@@H]2O [PACLITAXEL]				0.01		0.06			0.3	0.102	0.0002		0.05	0.007	0.4		0.005	0.08	0.2	0.008	
CCCCn1ccc2c3c(=O)cc(-c4ccccc4)[nH]c3ccc21	0.03	80.4	77.6	0.01	12.9	0.02	0.4	11.8	0.02	0.03	0.03	0.2	0.03	0.06	0.007	9.2	0.04	0.01	0.06	0.02	Activity (A549 [13]): 7.7%
CC[C@]1(O)C[C@H]2CN(CCc3c([nH]c4ccccc34)[C@@](C(=O)OC)(c3cc4c(cc3OC)N(C=O)[C@H]3[C@@](O)(C(=O)OC)[C@H](OC(C)=O)[C@]5(CC)C=CCN6CC[C@]43[C@@H]65)C2)C1 [VINCRISTINE]	0.03		45.2	0.02	46.8		0.5		0.2		0.0003		0.01	0.02	0.05	7.9	0.004	0.09	0.03	0.005	
CCCCCn1ccc2c3c(=O)cc(-c4ccccc4)[nH]c3ccc21	0.04	79.6	75.5	0.02	15.5	0.05	0.4	12.4	0.03	0.04	0.07	1	0.2	0.08	0.005	8.8	0.04	0.02	0.02	0.02	Ratio IC50 (A549 [8]): 0.8; Activity (A549 [13]): 7.2%
CCn1ccc2c3c(=O)cc(-c4ccccc4)[nH]c3ccc21	0.03	79.8	77.3	0.04	14.1	0.03	0.4	11.7	0.05	0.03	0.03	0.6	0.03	0.04	0.08	8.1	0.03	0.03	0.2	0.01	Ratio IC50 (A549 [8]): 1; Activity (A549 [13]): 8.1%
O=c1cc(-c2ccccc2)[nH]c2ccc3c(ccn3CC3CC3)c12	0.02	75.7	74.6	0.01	16.3	0.02	0.3	16.5	0.02	0.02	0.03	0.4	0.06	0.04	0.1	8.6	0.02	0.01	0.02	0.02	Ratio IC50 (A549 [8]): 1; Activity (A549 [13]): 7%
CCN(CC)CCn1ccc2c3c(O)cc(-c4ccccc4)nc3ccc21															10				16		
